Type in all cases: functional
Test [1] relates to Escherichia coli. The test is described as follows: Antibacterial activity against Escherichia coli ATCC 25922 assessed as inhibition of bacterial growth incubated for 24 hrs by multiplate photometer method.
Test [2] has as its system Escherichia coli. The test is described as follows: Antibacterial activity against Escherichia coli ATCC 25922 assessed as inhibition of bacterial growth incubated for 18 hrs by CLSI protocol based method. The procedure, abridged: (§1)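 CLSI broth microdilution in cation-adjusted Mueller Hinton broth, in polypropylene plates. Bacteria were grown at 37 °C with shaking (200 rpm) for 8 h, then diluted into fresh medium and added to the wells. Compounds were tested as twofold dilutions from 64 to 0.25 μM (final), in triplicate, with growth and sterility controls. Plates were incubated at 37 °C with shaking. MIC is the lowest concentration with no growth, consistent across three biological replicates.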

For test [3], the system named is Staphylococcus aureus. The test can be described thus: Antibacterial activity against Staphylococcus aureus ATCC 29213 assessed as inhibition of bacterial growth incubated for 18 hrs by CLSI protocol based method. An outline of the steps:
as §1

Test [4] concerns Staphylococcus aureus. The test is described as follows: Antibacterial activity against methicillin-resistant Staphylococcus aureus assessed as inhibition of bacterial growth incubated for 24 hrs by multiplate photometer method.

SMILES strings stand for the structures. In brackets after ≈: the same amount, converted by molar mass. Positions of bridges follow the written chain, without caps; N, C: chain ends. Non-standard residues stand in square brackets, D forms with d. Residues, ends and D or L forms follow the SMILES beside them. ξ: configuration not given here. *: point of attachment. Octanoyl(7-Me) = CC(C)CCCCCC(=O)*; Hexanoyl(4ξ-Me) = CCC(C)CCC(=O)*; dOrn = NCCC[C@@H](N)C(=O)O; X1 = CC[C@H](C)CCCCC(=O)*; Orn = NCCC[C@H](N)C(=O)O; Dab = NCC[C@H](N)C(=O)O Some results are limits rather than exact numbers.

Among the data in ChEMBL document CHEMBL4840318, “The Total Chemical Synthesis and Biological Evaluation of the Cationic Antimicrobial Peptides, Laterocidine and Brevicidine” (2021) are MIC values, retold here.

By MIC is commonly meant the lowest concentration that inhibits growth of the organism.

For `CC[C@H](C)[C@@H]1NC(=O)[C@@H](NC(=O)[C@H](Cc2c[nH]c3ccccc23)NC(=O)[C@@H](CCCN)NC(=O)CNC(=O)[C@H](CCCN)NC(=O)[C@@H](CCCN)NC(=O)[C@@H](Cc2c[nH]c3ccccc23)NC(=O)[C@@H](Cc2ccc(O)cc2)NC(=O)[C@@H](CO)NC(=O)CCCCCC(C)C)[C@@H](C)OC(=O)CNC(=O)CNC(=O)[C@H](CC(N)=O)NC1=O` ({Octanoyl(7-Me)}-[dS][dY][dW][dOrn][Orn]G[dOrn]WTINGG; ester 9-C), the minimum inhibitory concentration (MIC) is 2 µg/mL (≈ 1.25 µM) in the test on Escherichia coli [1], 0.25 µg/mL (≈ 0.156 µM) in the test with Escherichia coli [2], over 64 µg/mL in the test with Staphylococcus aureus [3] and over 64 µg/mL in the test with Staphylococcus aureus [4].

Turning to `CC[C@H](C)CCCCC(=O)N[C@@H](CCN)C(=O)N[C@H](C(=O)N[C@@H](CCN)C(=O)N[C@H]1CCNC(=O)[C@H]([C@@H](C)O)NC(=O)[C@H](CCN)NC(=O)[C@H](CCN)NC(=O)[C@H](CC(C)C)NC(=O)[C@@H](Cc2ccccc2)NC(=O)[C@H](CCN)NC1=O)[C@@H](C)O` (X1-[Dab]T[Dab][Dab][Dab][dF]L[Dab][Dab]T; lactam 4-C), the MIC with Escherichia coli [1] is 1 µg/mL (≈ 0.831 µM); with Escherichia coli [2] it was 0.3 µg/mL (≈ 0.249 µM); in the test on Staphylococcus aureus [3], over 64 µg/mL; in the test on Staphylococcus aureus [4], 32 µg/mL (≈ 26.6 µM).

Regarding `CCC(C)CCC(=O)N[C@H](CC(N)=O)C(=O)N[C@H](Cc1ccc(O)cc1)C(=O)N[C@H](Cc1c[nH]c2ccccc12)C(=O)N[C@H](CCCN)C(=O)N[C@@H](CCCN)C(=O)NCC(=O)N[C@H](CCCN)C(=O)N[C@@H](Cc1c[nH]c2ccccc12)C(=O)N[C@@H]1C(=O)N[C@@H]([C@@H](C)CC)C(=O)NCC(=O)N[C@@H](CO)C(=O)O[C@@H]1C` (some centres undefined) ({Hexanoyl(4ξ-Me)}-[dN][dY][dW][dOrn][Orn]G[dOrn]WTIGS; ester 9-C), the MIC with Escherichia coli [1] is 2 µg/mL (≈ 1.32 µM); in the test with Escherichia coli [2], 2 µg/mL (≈ 1.32 µM); with Staphylococcus aureus [3], over 64 µg/mL; in the test on Staphylococcus aureus [4] it was over 64 µg/mL.

Consider `CC1(C)S[C@@H]2[C@H](NC(=O)[C@H](N)c3ccc(O)cc3)C(=O)N2[C@H]1C(=O)O` [AMOXICILLIN], for which the values for the MIC in the test on Escherichia coli [2] and in the test on Staphylococcus aureus [3] were 6 µg/mL (≈ 16.4 µM) and 3 µg/mL (≈ 8.21 µM), respectively.
